UHRF1 binding: human UHRF1 methylated DNA binding inhibitors. 370,000 compounds, 0.75% hits. inhibition, % at 4.4 µM. AID 687016. Q96T88. UHRF1 binding to methylated oligo, TR-FRET; in the data active = inhibition above about 21%;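 also: UHRF1 SRA domain binding a hemimethylated CpG hairpin DNA probe; 0% = median of test compound wells and 100% = reference inhibitor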
Target sequence (Q96T88 whole entry, looked up, the tested form may be a part): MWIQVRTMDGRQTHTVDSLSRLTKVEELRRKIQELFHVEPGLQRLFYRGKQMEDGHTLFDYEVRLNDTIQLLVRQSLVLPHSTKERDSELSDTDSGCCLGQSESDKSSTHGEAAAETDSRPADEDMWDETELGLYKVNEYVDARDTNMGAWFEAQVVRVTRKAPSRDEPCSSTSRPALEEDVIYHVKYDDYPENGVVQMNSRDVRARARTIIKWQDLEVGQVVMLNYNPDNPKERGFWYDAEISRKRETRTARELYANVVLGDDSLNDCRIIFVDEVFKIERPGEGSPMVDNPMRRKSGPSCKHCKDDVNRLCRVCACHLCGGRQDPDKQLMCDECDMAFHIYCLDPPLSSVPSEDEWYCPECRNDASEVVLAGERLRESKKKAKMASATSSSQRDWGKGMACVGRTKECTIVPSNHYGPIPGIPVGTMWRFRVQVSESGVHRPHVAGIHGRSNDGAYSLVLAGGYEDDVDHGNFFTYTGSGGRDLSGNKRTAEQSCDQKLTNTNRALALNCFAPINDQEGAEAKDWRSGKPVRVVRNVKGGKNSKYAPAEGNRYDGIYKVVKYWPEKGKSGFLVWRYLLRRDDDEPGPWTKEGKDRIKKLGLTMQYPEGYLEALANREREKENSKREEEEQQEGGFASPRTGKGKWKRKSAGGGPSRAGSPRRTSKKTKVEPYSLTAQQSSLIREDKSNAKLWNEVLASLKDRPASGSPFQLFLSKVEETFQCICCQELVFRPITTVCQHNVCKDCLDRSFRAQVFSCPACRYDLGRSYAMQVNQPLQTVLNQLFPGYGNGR
LEDGF integ inh: blocks HIV-1 LEDGF/p75-dependent DNA integration | TR-FRET IN-LEDGF/p75 DNA integration, Eu/Cy5 | inhibition, % at 3.7 µM | 370,000 compounds, 0.64% hits | AID 743269;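 active = inhibition above the screen-wide mean plus 3 SD, cut at about 13% in these data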;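 also: signal is the Cy5 over europium emission ratio at 671 and 618 nm; 0% = plate median of compound wells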
NSD2 HMT inh: inhibitors of human histone methyltransferase NSD2 | inhibition, % at 12.5 µM | NSD2 peptide methylation, AlphaScreen, 120 min | 310,000 compounds, 0.54% hits; in the data active = inhibition above about 50%
TDP2 inh: blocks human TDP2 phosphodiesterase activity; O95551; recombinant TDP2, T5PNP hydrolysis, p-nitrophenol absorbance 415 nm; inhibition, % at 12.8 µM; 370,000 compounds, 0.34% hits; AID 720702;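 active = inhibition above the mean of all tested compounds plus 3 SD, set per campaign, cut at about 25% in these data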;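 also: 0% = DMSO with enzyme and 100% = buffer with substrate but no TDP2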
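Assay system: Recombinant human TDP2 | Quantity: 120 nM TDP2 per well | Incubation: 2 h at 37 °C | Signal: Epi absorbance | Evaluation: Percent inhibition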
CASP6 VEID inh: inhibitors of human caspase-6; inhibition, % at 12.5 µM; 350,000 compounds, 0.53% hits; purified caspase-6, Z-VEID-R110 cleavage fluorescence;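 active = mean inhibition across replicates at least about 35%, with every replicate also reaching that limit, limit read from the data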;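 also: 0% = median of neutral control wells and 100% = no fluorescence left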
MBD2 inh: inhibitors of human MBD2 binding to methylated oligonucleotide. Q9UBB5. TR-FRET. 370,000 compounds, 0.31% hits. inhibition, % at 4.4 µM; in the data active = inhibition above about 13%
Alpha artifact: counter-screen for NSD2 inhibitors: AlphaScreen artifacts | shares compounds with NSD2 HMT inh | AlphaScreen artifact counterscreen, preloaded methylated H4 peptide | AC35, µM (titrated, usually from 10 µM), without a hit: at the highest dose activity change, negative = signal loss | 1,500 compounds, 9.4% hits; call rule not given here
An asterisk follows results filed as active; . = no result given; + = active, no number. Hits are enriched below; roughly 1.8% of the tested compounds scored in any of these assays.

SMILES	UHRF1 binding	LEDGF integ inh	NSD2 HMT inh	TDP2 inh	CASP6 VEID inh	MBD2 inh	Alpha artifact
CO[C@@H]1CN(C)C(=O)c2cc(NS(C)(=O)=O)ccc2OC[C@@H](C)N(C(=O)C2CCC2)C[C@H]1C	.	.	.	.	1	.	.
c1ccc2c(-c3c[nH]c4ccccc34)c3ccccc3nc2c1	-2	-2	-4	9	.	1	.
COC(=O)C1=C(C)NC(=S)NC1c1ccc(-c2cccc(Cl)c2)o1 (stereo not drawn)	-3	0	2	8	.	2	.
Cn1cccc1/C=C1\CC(C(C)(C)C)C/C(=C\c2cccn2C)C1=O (stereo not drawn)	2	2	8	3	.	2	.
CCOC(=O)CCCCC(=O)c1[nH]c(=O)[nH]c1CSc1nc2ccccc2[nH]1	-1	7	100*	7	.	-2	-4%
CCn1c(SC(=O)NC2CCCCC2)nnc1-c1cccs1	-3	-3	59*	1	.	-6	-1%
CCOc1cc(/C=C2\C(=O)NN(c3ccccc3)C2=O)cc([N+](=O)[O-])c1O	0	-2	111*	-1	37*	-8	-10%
COc1ccc(N2C(=O)C3C(C2=O)C(C(=O)c2ccc(Cl)cc2)N2CCCC32)cc1 (stereo not drawn)	3	3	79*	-4	-2	-2	-7%
O=C(Nc1ccccc1)N1C[C@@H]2[C@H](c3ccccc31)[C@@H](CO)N2Cc1ccc(F)cc1	.	.	.	.	-3	.	.
CCOC(=O)c1cn(-c2ccc([N+](=O)[O-])cc2)c2cc(Cl)c([N+](=O)[O-])cc2c1=O	0	-2	-4	6	.	0	.
Cc1ccc(C)c(S(=O)(=O)N2CCCOC2CNC(=O)C(=O)NCc2cccnc2)c1 (stereo not drawn)	1	-5	58*	2	-1	6	2%
COc1c(F)c(F)c(C(=O)Nc2cccc(Cl)c2N2CCOCC2)c(F)c1F	1	0	56*	4	.	-2	0%
O=C(NC(c1ccc(Cl)cc1)c1cc(Cl)c2cccnc2c1O)c1cccnc1 (stereo not drawn)	4	-3	63*	-1	.	1	-4%
CC(=O)N(C)C[C@H]1Oc2ncc(-c3cccc(C#N)c3)cc2C(=O)N([C@H](C)CO)C[C@H]1C	.	.	.	.	-1	.	.
CC(C)NC(=O)Nc1ccc2c(c1)C(=O)N([C@H](C)CO)C[C@@H](C)[C@@H](CN(C)C)O2	.	.	.	.	-1	.	.
O=C(O)C[C@@H]1CC[C@H](NC(=O)c2ccccc2F)[C@@H](CO)O1	.	.	.	.	1	.	.
CCCN1CN=C(NS(=O)(=O)c2ccc(C)cc2)NC1	1	1	-2	12	-5	2	.
O=C(C1CCCC1)N1CCCCN2[C@H](CO)[C@@H](c3ccc(C#CC4CC4)cc3)[C@H]2C1	.	.	.	.	-2	.	.
COc1ccc(-c2csc(N(CCCN(C)C)C(=O)c3ccccc3Cl)n2)cc1	-2	-1	58*	6	-28	-9	-6%
O=C(NCC1CC1)c1ccc(-n2ccnc2)c2ccoc12	25*	10	63*	-21	5	9	-3%
COc1cccc(C(C(=O)NC2CCCC2)N(C(=O)c2csnn2)C2CC2)c1 (stereo not drawn)	1	5	99*	-3	-2	2	-2%
Cc1ccc(S(=O)(=O)NCC2COc3ccccc3O2)cc1 (stereo not drawn)	4	6	-6	-7	-3	2	.
Cc1ccc(C)c(OCC(=O)N(Cc2nnc(-c3ccccc3Cl)o2)C2CC2)c1	-1	0	-2	-2	1	3	.
COCCCNC(=O)COc1ccc(Cl)c(C)c1	5	1	56*	-2	.	2	4%
CNCCC1Sc2ccccc2Oc2ccccc21 (stereo not drawn)	-1	-5	100*	-9	-6	-5	3%
SMILES	UHRF1 binding	LEDGF integ inh	NSD2 HMT inh	TDP2 inh	CASP6 VEID inh	MBD2 inh	Alpha artifact
C[C@H](CO)N1C[C@H](C)[C@@H](CN(C)Cc2ccncc2)Oc2c(NC(=O)Nc3ccc4c(c3)OCO4)cccc2C1=O	.	.	.	.	2	.	.
C[C@@H]1CCCCO[C@@H](CN(C)C(=O)Nc2cccc3ccccc23)[C@@H](C)CN([C@@H](C)CO)C(=O)c2cc(NC(=O)Nc3ccc(C(F)(F)F)cc3)ccc2O1	.	.	.	.	0	.	.
CCC(=O)Nc1ccc(NC(=S)NC(=O)/C=C/c2ccco2)cc1	-1	5	2	9	3	1	.
COc1ccc(C2N(C(=O)C(F)(F)F)C(C)CN2S(=O)(=O)c2ccc(C)cc2)cc1 (stereo not drawn)	2	-2	86*	6	0	1	1%
Cc1ccc(S(=O)(=O)/N=C2\C=C(NS(=O)(=O)c3ccccc3)C(=O)c3ccccc32)cc1	-6	16*	105*	18	24	-21	9.9µM*
Cc1nc2cc(C(=O)NCc3cccnc3)ccc2n1-c1ccc(F)cc1F	6	-6	50*	-11	2	3	-3%
COc1cc(/C=C/[N+](=O)[O-])ccc1OCc1cccc(C(=O)O)c1	.	.	82*	.	.	.	-18%
CCOc1ccc(-n2cnc3sc4c(c3c2=O)CCCC4)cc1	0	-3	58*	-16	-1	5	0%
N#Cc1ccc(-c2ccc(C3[C@@H]4CN(C(=O)c5ccc6c(c5)OCO6)C[C@H]3N4)cc2)cc1 (stereo partly drawn)	.	.	.	.	-2	.	.
CCCCOc1ccc(-c2ncc(N)cn2)cc1	1	-3	60*	-1	1	1	-2%
C/C=C/c1ccc([C@H]2[C@@H](CO)N(S(C)(=O)=O)C23CN(C(=O)CC)C3)cc1	.	.	.	.	-1	.	.
O=[N+]([O-])c1cc(Cl)c(O)c2ncccc12	-25	2	24	1	.	-22	.
Cc1cc([N+](=O)[O-])cc2c1NC(=O)C2(O)N1CCOCC1 (stereo not drawn)	-3	1	59*	13	7	-4	2%
CCCCCC1(C(=O)OCC)CC(CSC(=N)N)OC1=O (stereo not drawn)	-2	-2	3	-4	-5	1	.
COc1cc(C(=O)NC2CCCc3ccccc32)cc(OC)c1OC (stereo not drawn)	-1	7	102*	4	2	1	-4%
CCCOC(=O)Nc1nc2ccccc2o1	0	1	4	-5	.	-2	.
CCCN=Cc1c(CCC)[nH]n(-c2nc3ccccc3s2)c1=O	-2	0	.	6	.	-4	.
COC(=O)CCCC1=CC2=C(c3ccccc3)C(=O)C(C)(OC(=O)C3CCCC3)C(=O)C2=CN1CC1CC1 (stereo not drawn)	2	3	.	23	4	1	.
CCN(CC)CCCN(Cc1cc2cc3c(cc2[nH]c1=O)OCO3)C(=S)NCc1ccco1	-2	3	74*	15	-8	-1	-1%
O=C(N[C@H]1CC[C@H](CCn2cc(C3(O)CCCC3)nn2)O[C@@H]1CO)C1CC1	.	.	.	.	-2	.	.
N#Cc1cc(-c2ccccc2)cnc1Sc1ccc(Cl)cc1	-2	4	112*	-11	.	-6	7%
